This is a sample that favours compounds with a hit; in the whole collection about 3.2% have one here.
DAGLB inh – blocks human DAGLB lipase activity | AID 504411 | Q8NCG7 | actives 0.059% (n = 340,000) | inhibition, % at 5.17 µM | HEK293T DAGLB membrane lysate, EnzChek fluorogenic substrate; in the data active = inhibition above about 34%;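 also: 0% = enzyme with vehicle and 100% = wells lacking enzyme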
PRMT1 inh – PRMT1 (human) inhibition, primary screen | Q99873 | recombinant PRMT1, activity-based probe fluorescence polarization | inhibition, % at 2.79 µM | actives 1.3% (n = 370,000);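 active = inhibition above about 21% made by adding two undisclosed values, limit read from the data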
Target sequence (Q99873 whole entry, looked up): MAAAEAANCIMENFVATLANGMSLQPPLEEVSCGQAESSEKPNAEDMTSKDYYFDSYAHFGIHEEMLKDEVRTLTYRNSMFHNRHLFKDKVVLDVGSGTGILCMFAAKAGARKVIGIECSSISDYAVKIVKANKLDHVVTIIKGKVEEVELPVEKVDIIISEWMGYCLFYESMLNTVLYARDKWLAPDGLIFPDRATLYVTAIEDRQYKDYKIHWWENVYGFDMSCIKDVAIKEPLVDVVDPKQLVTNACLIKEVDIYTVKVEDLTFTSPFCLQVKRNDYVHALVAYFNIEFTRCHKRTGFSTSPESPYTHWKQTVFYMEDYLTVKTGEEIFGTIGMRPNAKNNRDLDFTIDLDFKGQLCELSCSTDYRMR
LEDGF integ inh – blocks HIV-1 LEDGF/p75-dependent DNA integration; TR-FRET IN-LEDGF/p75 DNA integration, Eu/Cy5; inhibition, % at 3.7 µM; actives 0.64% (n = 370,000); AID 743269;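 active = inhibition above the screen-wide mean plus 3 SD, cut at about 13% in these data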;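 also: signal is the Cy5 over europium emission ratio at 671 and 618 nm; 0% = plate median of compound wells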
HTRA1 inh – HTRA1 (human) protease inhibition. Q92743. recombinant HTRA1, FP-rhodamine activity-based probe, fluorescence polarization. inhibition, % at 5.96 µM. actives 0.5% (n = 340,000); in the data active = inhibition above about 36%;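 also: 0% = enzyme with DMSO and 100% = wells lacking enzyme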
rCAG RNA binder – molecules binding r(CAG) RNA repeats | AID 651821 | inhibition, % at 3 µM | actives 1.3% (n = 370,000) | r(CAG) RNA repeat, TO-PRO-1 dye displacement fluorescence;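 active = inhibition above the plate cutoff, the mean of all test compounds on that plate plus 3 SD, cut at about 35% in these data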;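 also: 0% = DMSO alone and 100% = 100 µM mitoxantrone as full dye displacement; higher means more dye released from RNA so lower well fluorescence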
mABHD4 FP – inhibitors of mouse ABHD4 | inhibition, % at 8.92 µM | AID 720543 | purified mABHD4, FP-Rh probe fluorescence polarization | Q8VD66 | actives 0.54% (n = 370,000);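 active = inhibition exceeding the mean over every tested compound plus 3 SD, cut at about 30% in these data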;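 also: 0% = plate median of compound wells and 100% = S159A mutant with DMSO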
Target sequence (Q8VD66 whole entry, looked up): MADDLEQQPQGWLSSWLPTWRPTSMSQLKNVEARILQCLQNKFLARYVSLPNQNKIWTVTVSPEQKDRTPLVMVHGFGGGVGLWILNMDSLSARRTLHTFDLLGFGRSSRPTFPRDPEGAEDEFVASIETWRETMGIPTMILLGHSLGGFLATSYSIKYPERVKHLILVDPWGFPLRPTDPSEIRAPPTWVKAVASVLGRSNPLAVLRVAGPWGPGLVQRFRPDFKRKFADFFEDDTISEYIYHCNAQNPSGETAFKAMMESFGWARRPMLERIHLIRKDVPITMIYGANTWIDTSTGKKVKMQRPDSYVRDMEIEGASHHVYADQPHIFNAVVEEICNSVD
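Assay system: mABHD4 protein; medium: HEPES pH 7.0, NaCl, Pluronic buffer; dosing: 8.92 µM, single dose; schedule: 45 min + 60 min at 25 °C; signal: FP readout, ex 525 nm / em 598 nm; read-out: normalized percent inhibition of probe labeling; repeats: single replicate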
rCAG binder conf – r(CAG) RNA repeat binding, confirmation; shares compounds with rCAG RNA binder; TO-PRO-1 dye displacement fluorescence; inhibition, % at 3 µM; actives 70% (n = 4,300); AID 652065;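 active = inhibition above a per-plate cutoff, the mean inhibition of sample wells plus 3 SD, cut at about 35% in these data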;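 also: loss of TO-PRO-1 fluorescence as compound displaces dye from 1x1 AA loop RNA; 0% = DMSO only wells and 100% = 100 µM mitoxantrone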
dCAG dye counter – disrupts DNA CAG TO-PRO-1 complex, flagging rCAG hits; shares compounds with rCAG RNA binder; inhibition, % at 3 µM; d(CAG) DNA oligo TO-PRO-1 dye displacement, fluorescence; actives 94% (n = 4,300);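 active = inhibition above its plate's cutoff, the mean test-well inhibition plus 3 SD, cut at about 4.8% in these data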;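 also: 0% = DNA dye mix with DMSO and 100% = 100 µM mitoxantrone; hits displace the dye from DNA and so lower well fluorescence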
* = called active by the depositor; x = not tested or not shown.

SMILES | DAGLB inh | PRMT1 inh | LEDGF integ inh | HTRA1 inh | rCAG RNA binder | mABHD4 FP | rCAG binder conf | dCAG dye counter
COc1cccc([C@@H]2CC=C(C(=O)O)[C@H](c3ccccc3)N2S(=O)(=O)c2ccc(C)cc2)c1 | 0.2 | 0.3 | 0.9 | -6.4 | 43.4* | 7.6 | 36.9* | 8.9*
CCOc1cc(-c2c(C#N)c(=O)[nH]c3c2c(C)nn3-c2ccc(F)cc2)ccc1O | 8.8 | -0.8 | -1.9 | -10.5 | 48.4* | 7.1 | 26.9 | 6.6*
Cc1ccc2c(=O)cc(C(=O)Nc3ccc(S(=O)(=O)Nc4onc(C)c4C)cc3)oc2c1 | 2.8 | 1.6 | -1.7 | -1.9 | 61.0* | -2.5 | 37.2* | 11.3*
CCc1nnc(NS(=O)(=O)c2ccc(N=Cc3c(C)[nH]n(-c4ccc(C)c(C)c4)c3=O)cc2)s1 | 3.1 | 0.2 | 0.1 | 0.1 | 55.4* | -6.1 | 84.6* | 57.4*
CCc1ccc(NC(=S)N(Cc2cccc(Br)c2)CC2CCC(C(=O)O)CC2)cc1 (stereo unspecified) | -3.1 | -1.4 | 3.9 | -12.9 | 42.1* | -34.6 | 53.3* | 17.8*
CCOc1ccc(N2C(=O)CC(NCc3ccc(S(N)(=O)=O)cc3)C2=O)cc1 (stereo unspecified) | 1.4 | 4.9 | 5.9 | -3.5 | 4.2 | 5.8 | x | x
CC(=O)c1sc2nc(C)c3c(c2c1N)CCCC3 | x | 4.6 | -3.3 | x | 1.8 | 3.6 | x | x
CCOC(=O)c1ccc(NC(=O)c2cc(S(=O)(=O)N3CCOCC3)ccc2O)cc1 | -0.7 | 0.0 | 1.6 | -3.1 | 48.9* | -2.4 | 39.7* | 9.2*
O=C(Nc1ccc(Cl)c(Cl)c1)Nc1ccccc1NS(=O)(=O)c1cccs1 | 1.3 | -1.6 | 1.8 | -7.5 | 42.1* | -21.0 | 32.9 | 9.4*
CCCCCCCCOC(=O)c1cc([N+](=O)[O-])c(Sc2ncnc3nc[nH]c23)c([N+](=O)[O-])c1 | -16.0 | 0.5 | -5.9 | -3.5 | 37.5* | -7.2 | 40.2* | 18.9*
Cc1cc(-c2ccc(NS(=O)(=O)c3ccccc3)c(C)c2)ccc1NS(=O)(=O)c1ccccc1 | -0.2 | 7.2 | 5.2 | -35.8 | 16.2 | -35.9 | x | x
Cc1ccc2c(C)c(C(=O)Nc3ccc(S(=O)(=O)Nc4onc(C)c4C)cc3)oc2c1 | 0.8 | -0.4 | 3.0 | -19.9 | 78.9* | -10.3 | 74.5* | 39.8*
O=C(CCN1CCCCO1)N1CCCC(N2CCN(c3ccc(F)cc3)CC2)C1 (stereo unspecified) | 0.4 | -1.9 | 1.2 | -0.9 | -6.9 | -1.9 | x | x
CC(=O)c1sc2nc(CSc3nnnn3-c3ccccc3)[nH]c(=O)c2c1C | 4.5 | -1.6 | 6.7 | 5.0 | 38.9* | -4.6 | 49.4* | 29.0*
Cc1[nH]n(-c2ccc(Br)cc2)c(=O)c1C=Nc1ccc(S(=O)(=O)Nc2nccs2)cc1 | 7.0 | 5.0 | 4.6 | -11.4 | 54.0* | 10.2 | 80.7* | 46.9*
CCOc1cc(/C=N/N=C2/NC(=O)C(CC(=O)O)S2)ccc1OS(=O)(=O)c1ccc(C)cc1 (stereo unspecified) | 4.7 | 6.5 | -0.7 | -8.0 | 55.9* | 13.7 | 36.3* | 9.7*
CCN1CCN(C(=O)/C=C/c2ccc(C)o2)CC1 | 1.0 | 2.3 | -1.2 | 4.3 | -0.4 | -2.5 | x | x
Cc1nnc(SC(C(=O)Nc2ccc(Cl)c([N+](=O)[O-])c2)c2ccccc2)[nH]c1=O (stereo unspecified) | 6.2 | 6.2 | -2.1 | -38.0 | 61.0* | -16.7 | 39.9* | 12.5*
Cc1[nH]c2ccc(-c3n[nH]c(=S)n3-c3ccccc3)cc2c1C | 4.6 | 16.7 | 1.6 | 0.2 | 14.7 | -7.5 | x | x
CC1=C(c2ccc(C(C)C)cc2)S(=O)(=O)N=C1N1CCN(C(=O)c2ccco2)CC1 | -1.5 | 2.8 | -3.6 | -7.9 | 2.1 | -1.7 | x | x
O=C(Nc1ccc(S(=O)(=O)Nc2nccs2)cc1)c1cc(-c2ccccn2)nc2ccccc12 | 5.2 | 0.2 | -1.9 | -9.6 | 66.3* | -11.8 | 61.0* | 25.6*
Cc1ccc(C(=O)N/C(=C\c2ccc(Br)cc2)c2nc(=S)[nH][nH]2)cc1 | 2.7 | -0.1 | 1.4 | -66.7 | 41.2* | -25.0 | 53.2* | 23.3*
O=C(CSc1oc(-c2ccco2)nc1S(=O)(=O)c1ccccc1)NCC1CCCO1 (stereo unspecified) | 3.3 | 10.2 | 0.1 | 7.7 | 7.5 | 7.4 | x | x
CCOc1cc(/C=C2/SC(=S)N(Cc3ccccc3)C2=O)ccc1O | -1.7 | -3.2 | 2.6 | -57.3 | 37.0* | -77.3 | 42.2* | 23.6*
CC1=CC(c2ccc(Cl)cc2)n2nc(NS(=O)(=O)c3ccc(C)cc3)nc2N1 (stereo unspecified) | 7.8 | 2.4 | -4.0 | -2.7 | 46.8* | 1.7 | 51.6* | 17.0*
SMILES | DAGLB inh | PRMT1 inh | LEDGF integ inh | HTRA1 inh | rCAG RNA binder | mABHD4 FP | rCAG binder conf | dCAG dye counter
Cc1occc1-c1nnc(SCC(=O)c2ccc3c(c2)OCCO3)n1CC1CCCO1 (stereo unspecified) | 0.5 | 2.2 | 6.8 | -3.5 | 2.1 | -2.9 | x | x
O=C(O)CSc1nc2sc3c(c2c(=O)n1-c1ccccc1)CCC3 | 3.1 | 5.7 | 0.2 | 0.2 | 6.5 | 0.7 | x | x
CCOC(=O)CCC(NC(=O)c1ccc(NCN2C(=O)c3ccccc3C2=O)cc1)C(=O)OCC (stereo unspecified) | -5.9 | 2.6 | -2.1 | -1.3 | -1.9 | -7.0 | x | x
CC(=O)Nc1ccc(S(=O)(=O)NNC(=O)c2cc3c4ccccc4n(C)c3s2)cc1 | 2.2 | 2.1 | -7.0 | -27.2 | 35.5* | -20.3 | 31.5 | 15.9*
CN1C(=O)N(CC(=O)N2CCN(S(=O)(=O)Cc3ccccc3)CC2)C(=O)C12CCCCC2 | 1.3 | 3.1 | -4.5 | 3.0 | -2.7 | 3.1 | x | x
O=C(CCl)Nc1sccc1C(=O)c1ccccc1 | -4.7 | 1.7 | -2.0 | -7.1 | -1.7 | -0.4 | x | x
O=c1cc(Cl)[nH]c(=O)n1CCNc1ncc(C(F)(F)F)cc1Cl | 7.0 | -2.5 | -5.2 | -18.2 | 8.0 | -11.7 | x | x
O=C(Nc1ccc(Cl)c(Cl)c1)Nc1nc(-c2ccccc2)cs1 | 3.4 | -0.7 | 2.0 | -14.3 | 23.8 | 9.0 | x | x
CC(C)CNc1ccc2c(c1)OC[C@H](C)NS2(=O)=O | x | -0.3 | 3.3 | x | 0.3 | -3.7 | x | x
COc1cc2cccc(OC)c(=O)c2c(O)c1OC | -1.0 | 2.5 | -8.0 | 11.1 | -3.9 | 2.5 | x | x
CCCOc1ccc(C(=O)NNC(=S)NC(=O)c2cccs2)cc1 | 3.5 | -1.0 | -1.3 | 8.6 | 41.1* | 5.2 | 35.4* | 10.7*
O=C1/C(=C/c2ccccc2)SC(=S)N1C1CCS(=O)(=O)C1 (stereo unspecified) | -2.1 | 0.7 | 0.5 | 5.2 | -1.8 | -1.7 | x | x
CN(CCNC(=O)C1CCC(=O)N(Cc2cccc(F)c2)C1)CCc1ccccc1 (stereo unspecified) | -1.8 | -2.9 | 0.6 | -6.0 | -10.1 | 3.5 | x | x

Assay outcomes: PubChem BioAssay, The Scripps Research Institute Molecular Screening Center
